Sampled rows, rich in hits. Any-hit rate of the full collection: about 4.1%.
KCNQ1 inh = inhibitors of human KCNQ1 potassium channel; AID 2642; B-score at 10 µM; 1.3% of 310,000 active; CHO-K1 KCNQ1, FluxOR thallium flux fluorescence; active compounds read high; P51787;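 active means compounds whose thallium flux B-score, printed positive for inhibition, exceeds three library SD while starting fluorescence stays within three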;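 further: channel opened by potassium depolarization with thallium stimulus after 20 min compound exposure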
KCNK9 block = human KCNK9 channel inhibition; Q9NPC2; HEK293 KCNK9, FluxOR thallium flux fluorescence; active compounds read low; B-score at 10 µM; 1.2% of 310,000 active; AID 488922;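 active means ratio B-score over 3 SD below the library mean, with starting fluorescence within 5 SD of its mean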;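 further: negative B-score means less thallium flux so channel inhibition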
Cl transport mod = KCC2 (human) Cl- transport modulation. Q9H2X9. KCC2 cells, thallium flux FluoZin-2 fluorescence. B-score of Tl+ flux slope (higher = more flux/activation; lower = inhibition) at 10 µM. 2.2% of 190,000 active;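 active means thallium flux slope and its plate-corrected score both differing from the plate sample mean at a set confidence after two filtering rounds, in either direction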;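 further: slope of fluorescence scaled to starting intensity during 10 to 20 s after thallium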
Target sequence (Q9H2X9 whole entry, looked up): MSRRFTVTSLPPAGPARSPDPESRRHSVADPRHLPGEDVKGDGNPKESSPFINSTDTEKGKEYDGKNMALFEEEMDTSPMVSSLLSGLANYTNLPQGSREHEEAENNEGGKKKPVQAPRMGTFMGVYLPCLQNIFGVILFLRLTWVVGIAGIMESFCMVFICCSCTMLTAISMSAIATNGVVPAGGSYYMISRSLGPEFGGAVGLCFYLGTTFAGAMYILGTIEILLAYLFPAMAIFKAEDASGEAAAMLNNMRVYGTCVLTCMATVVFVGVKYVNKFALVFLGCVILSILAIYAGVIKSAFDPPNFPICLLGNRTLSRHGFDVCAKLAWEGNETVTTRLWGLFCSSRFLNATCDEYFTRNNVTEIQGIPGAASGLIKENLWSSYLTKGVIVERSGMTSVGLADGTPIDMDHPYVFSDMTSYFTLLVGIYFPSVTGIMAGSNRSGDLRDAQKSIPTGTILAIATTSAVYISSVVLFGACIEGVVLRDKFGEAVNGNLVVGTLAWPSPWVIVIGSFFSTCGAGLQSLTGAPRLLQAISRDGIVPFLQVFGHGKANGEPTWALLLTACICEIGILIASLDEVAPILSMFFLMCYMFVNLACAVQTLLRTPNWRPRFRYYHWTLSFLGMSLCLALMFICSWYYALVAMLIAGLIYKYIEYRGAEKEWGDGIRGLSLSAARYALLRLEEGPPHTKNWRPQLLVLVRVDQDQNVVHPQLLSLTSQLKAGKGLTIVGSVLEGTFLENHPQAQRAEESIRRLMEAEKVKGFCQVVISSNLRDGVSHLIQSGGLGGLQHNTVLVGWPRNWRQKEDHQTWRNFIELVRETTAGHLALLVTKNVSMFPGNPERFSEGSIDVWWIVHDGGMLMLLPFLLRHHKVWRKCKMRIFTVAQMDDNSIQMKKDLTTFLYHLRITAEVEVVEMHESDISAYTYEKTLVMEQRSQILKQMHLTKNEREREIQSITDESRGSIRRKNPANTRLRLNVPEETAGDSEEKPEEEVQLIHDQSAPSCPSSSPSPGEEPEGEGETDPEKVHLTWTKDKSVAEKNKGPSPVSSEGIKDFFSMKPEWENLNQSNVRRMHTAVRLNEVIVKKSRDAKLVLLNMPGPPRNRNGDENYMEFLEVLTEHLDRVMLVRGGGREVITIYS
KCNK3 inh = human KCNK3 channel inhibition, primary screen; O14649; CHO-KCNK3 thallium flux, FluxOR fluorescence; active compounds read low; B-score at 10 µM; 0.84% of 340,000 active;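 active means B-score under library mean minus 4 SD, starting fluorescence ratio at most library mean plus 5 SD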;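 further: more negative B-score means stronger inhibition of thallium flux through KCNK3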
KCNQ1 pot = potentiators or activators of human KCNQ1 potassium channel | P51787 | CHO-K1 KCNQ1, thallium flux FluxOR fluorescence; active compounds read high | B-score at 10 µM | 0.35% of 310,000 active;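 active means fluorescence ratio B-score, a plate-corrected score, at least three library SD, with initial intensity B-score within 5 SD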
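assay system = KCNQ1-transfected CHO-K1 cells | medium = assay buffer with matched DMSO | probe or stimulus = depolarizing K+/Tl+ stimulus, K2SO4 and Tl2SO4 each 12.5 mM in 5x stock | dosing = single dose | incubation = dye 90 min, compound 20 min, room temperature | detection = kinetic FluxOR fluorescence, 10 s baseline plus 110 s post-stimulus | evaluation = ratio B score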
hERG protect = hERG (human) protection from proarrhythmic block; Q12809; CHO-hERG, FluxOR thallium flux, dofetilide IC70 present; activation (rescue from dofetilide block), less the hit threshold, % at 10 µM; 0.51% of 310,000 active;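 active means activation above the mean of controls blocked by dofetilide plus 5 SD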;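 further: thallium influx through hERG after potassium depolarization seen as dye fluorescence rise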
KCC2 sec1 = confirmation of human KCC2 transport modulators | shares compounds with Cl transport mod | HEK293-KCC2, thallium flux, FluoZin2 fluorescence; active compounds read high | normalised thallium flux (F/F0 slope) at 10 µM | 15% of 3,700 active | AID 1713;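 active means thallium flux slope above the same plate's solvent-only control mean plus 3 SD; inconclusive means the two replicate wells disagree; inactive means no significant difference from solvent-only control wells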
KCC2 bumet counter = thallium flux despite bumetanide block in KCC2 cells, secondary assay 3. HEK293-KCC2 + bumetanide/ouabain, thallium flux FluoZin2; active compounds read high. normalized thallium flux at 10 µM. 49% of 3,700 active. AID 1714. shares compounds with Cl transport mod;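 active means thallium entry rate above the same plate's blocked-transporter control wells by more than 3 SD; inconclusive means the two repeat wells disagree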;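 further: raw slope of fluorescence over initial fluorescence between 10 and 20 s after thallium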
KCC2 sec2 = KCC2 (human) modulation, second secondary assay | HEK293-KCC2, thallium flux FluoZin2 fluorescence; actives lie on both sides; F/F0 rise rate, 10–20 s post-thallium | 23% of 3,700 active | normalized thallium flux at 10 µM | shares compounds with Cl transport mod;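 active means thallium flux slope more than 3 SD above or below the plate's solvent-only control mean, mostly below; inconclusive means the two repeat wells disagreed; inactive means no significant shift from solvent-only controls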;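 further: raw slope with 0.1% DMSO as baseline and bumetanide as block control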
HEK counter1 = parental HEK flux effect, counter-screen | AID 1716 | HEK293 parental cells, thallium flux FluoZin2, ouabain; baseline-ratio fluorescence slope, 10–20 s after thallium | thallium flux rate (normalised fluorescence) at 10 µM | shares compounds with Cl transport mod | 46% of 3,700 active;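 active means thallium flux rate significantly above the same plate's solvent-only control wells, beyond their mean plus 3 SD; inconclusive means the two replicate wells gave conflicting results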
KCC2 retest ouab = confirmation of human KCC2 modulators with ouabain. shares compounds with Cl transport mod. HEK293-KCC2, thallium flux FluoZin2 fluorescence; bidirectional: low = inhibitor, high = activator. raw Tl+ flux slope (below DMSO = inhibition, above = activation) at 10 µM. 48% of 3,700 active. AID 1717;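 active means thallium flux slope beyond 3 SD from same-plate DMSO control mean in most replicates, usually higher, sometimes lower; inconclusive means repeat tests gave conflicting results; inactive means no significant difference from controls in most replicates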;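 further: slope of initial-normalized fluorescence between seconds 10 and 20 after thallium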
HEK counter2 = parental HEK flux effect, counter-screen 2 | thallium flux slope at 10 µM | 33% of 3,700 active | AID 1718 | shares compounds with Cl transport mod | HEK293 parental, thallium flux FluoZin-2 fluorescence slope;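 active means thallium flux slope above the same plate's solvent-control mean plus 3 SD in both duplicate wells; inconclusive means duplicate wells that disagreed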;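 further: run without ouabain in cells lacking the KCC2 cotransporter; slope of fluorescence scaled to its starting value between 10 and 20 s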
* marks the source's active call; other numbers are inactive results; i = inactive; ? = inconclusive; · = no result shown.

SMILES	KCNQ1 inh	KCNK9 block	Cl transport mod	KCNK3 inh	KCNQ1 pot	hERG protect	KCC2 sec1	KCC2 bumet counter	KCC2 sec2	HEK counter1	KCC2 retest ouab	HEK counter2
O=C(CN1CCCCC1)NNC(=O)c1cccc(Br)c1	i	i	·	i	i	-9	·	·	·	·	·	·
CC(C)c1ccc(NC(=O)Cn2ncn3c(cc4ccccc43)c2=O)cc1	i	i	·	i	i	-11	·	·	·	·	·	·
COc1ccc(CNC(=S)NC(C)CCc2ccccc2)cc1 (stereo not drawn)	i	i	-4.9*	i	i	-13	0.0053*	?	?	0.0058*	0.013*	0.0098
CN1/C(=C\C(=O)C(F)F)C(C)(C)c2ccccc21	i	i	·	i	i	-5	·	·	·	·	·	·
CC1=CN2C(=N)/C(=C/c3ccc(C)o3)C(=O)N=C2S1	i	i	8.8*	i	i	-9	0.01	0.028*	0.032	0.013*	0.023	?
CCC(Oc1ccccc1)C(=O)Nc1ncc([N+](=O)[O-])s1 (stereo not drawn)	i	i	-2.8*	i	i	-10	0.0077	?	0.033	0.007	0.017*	0.011
NS(=O)(=O)c1cc(C(=O)OCC(=O)N2CCc3ccccc3C2)ccc1Cl	·	·	·	i	·	·	·	·	·	·	·	·
Cc1cccc(C(=O)Nc2nnc(-c3cccnc3)o2)c1	i	i	4.6*	i	i	-13	0.0059	0.0093*	0.03	0.0099*	0.02	?
CC(C)OCCCn1c(-c2ccc(Br)cc2)c[nH]c1=S	i	i	9.5*	i	i	-5	0.0094	0.043*	0.036	0.02*	0.04*	0.013*
CC(C)c1ccc(NC(=O)CSc2nc3ccccc3nc2N2CCCC2)cc1	i	i	·	i	i	-9	·	·	·	·	·	·
CCOC(=O)c1cc2c(ccn2-c2ccc(F)cc2)n1CC(=O)NC(C)(C)C	i	i	-5.6*	·	i	-9	0.0065	0.0049	0.024*	0.0077	0.017*	0.012
COc1ccccc1NC(=O)CCNC(=O)c1ccc(C)cc1	i	i	·	i	i	-6	·	·	·	·	·	·
Cc1sc2nc(SCC(=O)OC(C)C)n(C)c(=O)c2c1C	i	i	·	i	i	-11	0.0077	0.014*	0.035	0.015*	0.026*	0.018*
COc1cc(/C=N/NC(=S)Nc2cccc(S(=O)(=O)N(C)C)c2)ccc1O	i	i	-3.4*	i	i	-7	0.0061	0.0071	0.029	0.0066	0.016*	0.0095
O=P(c1ccccc1)(c1ccccc1)c1nc(-c2ccc(Cl)cc2)oc1N1CCOCC1	i	i	-0.045	i	i	-6	·	·	·	·	·	·
Cc1cc(NC(=O)COC(=O)C(Nc2ccc(C(F)(F)F)cc2Cl)C(C)C)no1 (stereo not drawn)	i	i	-7.2*	i	i	-16	0.0077	0.0036	0.034	0.007	0.02	0.0088
CCOC(=O)C1CCN(S(=O)(=O)c2ccc3c4c(cccc24)C(=O)N3CC)CC1	·	·	·	i	·	·	·	·	·	·	·	·
CCCCN(CC)S(=O)(=O)c1ccc(C(=O)Nc2nnc(-c3cccs3)o2)cc1	i	i	23*	·	i	-4	0.016*	0.075*	0.029	0.036*	0.05*	0.011*
CC(NC(=O)Cn1nc(-c2ccccc2)c2ccccc2c1=O)c1ccccc1 (stereo not drawn)	i	i	-0.36	i	i	-5	·	·	·	·	·	·
COc1ccc([N+](=O)[O-])cc1NCc1ccccc1	i	i	-3.8*	i	i	-7	0.0066	0.0041	0.029	0.0053*	0.014*	0.0096
CN1C(=O)/C(=C/c2ccccc2OCc2ccccc2)NC1=S	i	i	9.7*	i	i	-10	0.0088	0.013*	0.033	0.0098*	?	0.01
CC(C)(C)NC(=O)C12CC3CC(CC(Cl)(C3)C1)C2	i	i	-0.03	i	i	-7	·	·	·	·	·	·
COc1ccc(OC)c(NP2(=O)OCC(C)([N+](=O)[O-])CO2)c1 (stereo not drawn)	·	·	·	i	·	·	·	·	·	·	·	·
CCOC(=O)n1c(=O)n(Cc2ccccc2Cl)c2ccccc21	i	i	·	i	i	-6	·	·	·	·	·	·
COc1ccc(NC(=O)c2ccc(-c3ccc(C)c4ccccc34)o2)cc1	i	i	0.28	i	i	-8	·	·	·	·	·	·
SMILES	KCNQ1 inh	KCNK9 block	Cl transport mod	KCNK3 inh	KCNQ1 pot	hERG protect	KCC2 sec1	KCC2 bumet counter	KCC2 sec2	HEK counter1	KCC2 retest ouab	HEK counter2
Cc1cc(Cl)ccc1OC(C)C(=O)Nc1ccc(S(=O)(=O)N2CCOCC2)cc1 (stereo not drawn)	i	i	·	i	i	-5	·	·	·	·	·	·
O=C(CSc1nnnn1-c1ccccc1)CSc1nnnn1-c1ccccc1	i	i	·	i	i	-8	0.0071	0.0046	0.028	?	0.026*	0.0098
CCCC(=O)NC(c1ccc2c(c1)OCO2)c1cc(Cl)c2cccnc2c1O (stereo not drawn)	i	i	4.1*	i	i	-6	0.0076	0.0057	0.03	0.0067	0.02	0.0086
COc1ccc2[nH]c(=O)c(C(c3nnnn3CC3CCCO3)N3CCc4ccccc4C3)cc2c1 (stereo not drawn)	i	i	-5.1*	i	i	-15	0.0096	0.007	0.029	0.0071	0.03	0.0099
O=C(N/N=C/c1ccc[nH]1)c1sc2ccccc2c1Cl	i	i	9.7*	i	i	-1	0.014*	0.094*	0.029	0.024*	0.05*	0.011*
CC(=O)Oc1cc(C(=O)OCC(=O)NC23CC4CC(CC(C4)C2)C3)cc(OC(C)=O)c1OC(C)=O	·	·	·	i	·	·	·	·	·	·	·	·
CON(C)S(=O)(=O)NC(=O)C1=C(N2CCCC2)COC1=O	·	·	·	i	·	·	·	·	·	·	·	·

Assay outcomes: PubChem BioAssay, several laboratories
